Test results as given in ChEMBL document CHEMBL3352174, “Identification of a New RXRα Antagonist Targeting the Coregulator-Binding Site” (ACS Med Chem Lett, 2014).
Active and inactive are the calls of the source. No cut-off for these calls is given here.

Columns and labels:
[1] = target: T1, Retinoic acid receptor RXR-gamma (Homo sapiens) (UniProt P48443); assay: Antagonist activity against RXRgamma ligand binding domain (unknown origin) expressed in human HEK293T cells assessed as inhibition of 9-cis-RA-induced receptor transactivation at 2 and 10 uM after 18 hrs by luciferase reporter gene based mammalian one-hybrid assay; assay type: cell-based; settings: HEK-293T
T1 sequence (whole entry): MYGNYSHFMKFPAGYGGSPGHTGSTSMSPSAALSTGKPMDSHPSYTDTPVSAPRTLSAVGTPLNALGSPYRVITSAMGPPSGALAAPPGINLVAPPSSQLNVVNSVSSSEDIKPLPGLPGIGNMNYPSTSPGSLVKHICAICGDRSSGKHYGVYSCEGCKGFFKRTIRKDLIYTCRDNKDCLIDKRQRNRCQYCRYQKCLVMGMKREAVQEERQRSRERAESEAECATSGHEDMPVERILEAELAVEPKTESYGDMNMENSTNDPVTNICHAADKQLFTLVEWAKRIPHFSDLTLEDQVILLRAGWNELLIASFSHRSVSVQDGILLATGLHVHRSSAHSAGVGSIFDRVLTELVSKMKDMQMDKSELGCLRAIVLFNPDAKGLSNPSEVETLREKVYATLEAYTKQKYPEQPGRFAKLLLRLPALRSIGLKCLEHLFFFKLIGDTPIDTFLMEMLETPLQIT

[2] = target: T2, Retinoic acid receptor RXR-alpha (Homo sapiens) (UniProt P19793); assay: Antagonist activity against RXRalpha in human HepG2 cells assessed as inhibition of AKT phosphorylation at 5 and 10 uM after 24 hrs by Western blotting method; assay type: cell-based
T2 sequence (whole entry): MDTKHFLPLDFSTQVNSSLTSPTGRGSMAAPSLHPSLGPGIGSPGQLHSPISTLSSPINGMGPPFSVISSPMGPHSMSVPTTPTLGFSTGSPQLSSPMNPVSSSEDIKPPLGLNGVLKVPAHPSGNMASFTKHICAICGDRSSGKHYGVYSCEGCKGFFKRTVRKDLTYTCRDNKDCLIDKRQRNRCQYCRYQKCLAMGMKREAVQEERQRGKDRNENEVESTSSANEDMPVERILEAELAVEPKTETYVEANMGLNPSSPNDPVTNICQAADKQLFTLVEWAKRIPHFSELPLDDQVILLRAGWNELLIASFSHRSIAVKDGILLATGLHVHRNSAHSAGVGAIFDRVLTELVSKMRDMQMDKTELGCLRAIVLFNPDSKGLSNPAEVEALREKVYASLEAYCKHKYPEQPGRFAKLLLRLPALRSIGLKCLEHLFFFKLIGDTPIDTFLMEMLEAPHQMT
In short: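 A549 or HepG2 cells were exposed to compound for 24 h, then with or without TNFα (20 ng/mL) for 30 min more. Lysates were immunoblotted for AKT activation. One of three to five similar experiments shown.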

inhibition [1]: Active
inhibition [2]: Dose-dependent effect
Compound: Cc1cc(=O)oc2c(/C=N/NC(=O)CSc3nc4ccccc4s3)c(O)ccc12
